Test results taken from ChEMBL document CHEMBL1131603, “Synthesis and biological activity of chimeric structures derived from the cytotoxic natural compounds dolastatin 10 and dolastatin 15” (J Med Chem, 1998).
Where a SMILES comes first, the peptide text is derived from it. [ ]: non-standard residue; d: D form. The star is where a group is joined. X2 = COC1=CC(=O)N(C(=O)[C@@H](O*)C(C)C)[C@H]1Cc1ccccc1; Dolaproine = CO[C@@H]([C@@H]1CCCN1)[C@@H](C)C(=O)O; NMe2Val = CC(C)[C@@H](C(=O)*)N(C)C; X1 = c1ccc(CC(N*)c2nccs2)cc1; NMeV = CN[C@H](C(=O)O)C(C)C

How the values were obtained:
[1] = biological target: Tubulin (Bos taurus, UniProt Q6B856+Q862L2+Q862F3); assay: In vitro inhibition of tubulin polymerization measured as turbidity formed by centrifugation; format: protein assay
How it was run: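 Microtubule protein purified from bovine brain by assembly (37 °C)/disassembly (0 °C) cycles in MES buffer (pH 6.6) with glycerol and GTP; used at 2 mg/mL with 1 mM GTP. Compounds added in DMSO; assembly started by temperature jump from 4 to 37 °C and followed by turbidity at 350 nm. IC50 taken as concentration giving 50% inhibition of assembly rate.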

[2] = system: HT-29; assay: Inhibitory activity against growth of HT-29 cell line; format: functional, cell-based; settings: Homo sapiens
How it was run: (§1)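 HT-29 cells grown in RPMI 1640 with 10% fetal calf serum, 2 mM glutamine, antibiotics and 10 mM HEPES (pH 7.4). Exposed for 96 h to nine serial dilutions in triplicate; growth read by microculture tetrazolium assay. IC50 is the concentration lowering optical density 50% versus untreated controls; ratio is compound IC50 over parent dolastatin IC50.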

[3] = system: L1210; assay: Inhibitory activity against growth of L1210 cell line; format: functional, cell-based; settings: Mus musculus
How it was run: (§2)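 L1210 murine leukemia cells in RPMI 1640 with 10% fetal calf serum, 2 mM glutamine, antibiotics and 10 mM HEPES (pH 7.4). Treatment lasted 48 h at nine serial dilutions in triplicate, with a microculture tetrazolium read-out. IC50 gives 50% optical density reduction versus untreated cells; ratio is compound IC50 divided by parent dolastatin IC50.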

[4] = system: HT-29; assay: Selectivity was evaluated [Selectivity = IC50 / IC50 of Dolastatin] against HT-29 cell line; format: functional, Homo sapiens; how it was run: as §1
[5] = system: MCF7; assay: Selectivity was evaluated [Selectivity = IC50 / IC50 of Dolastatin] against MCF-7 cell line; format: functional, Homo sapiens
How it was run: (§3)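 For MCF7 cells, cultured in supplemented RPMI 1640 (10% fetal calf serum, 10 mM HEPES, pH 7.4), exposure ran 168 h to nine serial dilutions in triplicate. Viability was read by microculture tetrazolium assay. IC50 is the concentration halving optical density relative to untreated controls; ratio is compound IC50 over parent dolastatin IC50.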

[6] = system: MCF7; assay: Inhibitory activity against growth of MCF-7 cell line; format: functional, cell-based; settings: Homo sapiens; how it was run: as §3
[7] = system: L1210; assay: Selectivity was evaluated [Selectivity = IC50 / IC50 of Dolastatin] against L1210 cell line; format: functional, Mus musculus; how it was run: as §2

Row | IC50 [1] [nM] | IC50 [2] [nM] | IC50 [3] [nM] | IC50 [6] [nM] | SMILES | Selectivity [4] | Selectivity [5] | Selectivity [7]
1 | 3600 | 396 | 1.58 | 0.19 | CC[C@H](C)[C@@H]([C@@H](CC(=O)N1CCC[C@H]1C(=O)O[C@H](C(=O)N1C(=O)C=C(OC)[C@@H]1Cc1ccccc1)C(C)C)OC)N(C)C(=O)[C@@H](NC(=O)[C@H](C(C)C)N(C)C)C(C)C | 1365 | 5 | 12
2 | 1800 | 2.06 | 0.73 | 0.84 | CC[C@]1(O)C[C@H]2CN(CCc3c([nH]c4ccccc34)[C@@](C(=O)OC)(c3cc4c(cc3OC)N(C=O)[C@H]3[C@@](O)(C(=O)OC)[C@H](OC(C)=O)[C@]5(CC)C=CCN6CC[C@]43[C@@H]65)C2)C1 [VINCRISTINE] |  |  | 
3 | 13000 | 11.4 | 2.72 | 2.48 | CO[C@H]([C@@H](C)C(=O)NC(Cc1ccccc1)c1nccs1)[C@@H]1CCCN1C(=O)[C@@H]1CCCN1C(=O)[C@H](C(C)C)N(C)C(=O)[C@@H](NC(=O)[C@H](C(C)C)N(C)C)C(C)C (some centres undefined) (NMe2Val-V[NMeV]P[Dolaproine]-X1) | 190 | 83 | 90

Row | SMILES | IC50 [1] [nM] | IC50 [2] [nM] | IC50 [3] [nM] | IC50 [6] [nM] | Selectivity [4] | Selectivity [5] | Selectivity [7]
4 | COC1=CC(=O)N(C(=O)[C@@H](OC(=O)[C@@H]2CCCN2C(=O)[C@@H]2CCCN2C(=O)[C@H](C(C)C)N(C)C(=O)[C@@H](NC(=O)[C@H](C(C)C)N(C)C)C(C)C)C(C)C)[C@H]1Cc1ccccc1 [DOLASTATIN 15] (NMe2Val-V[NMeV]PP-X2) | 17000 | 0.29 | 0.13 | 0.04 |  |  | 
5 | CC[C@H](C)[C@@H]([C@@H](CC(=O)N1CCC[C@H]1[C@H](OC)[C@@H](C)C(=O)N[C@@H](Cc1ccccc1)c1nccs1)OC)N(C)C(=O)[C@@H](NC(=O)[C@H](C(C)C)N(C)C)C(C)C [DOLASTATIN-10] | 2200 |  |  | 0.03 |  |  | 
